A short description of series [1]: folding enthalpy; higher = less favourable; fluorescence melt of hairpins on a sequencing array, two-state fit. The note with it: sodium 0.088 M. A digest of the protocol:
(§1)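 On a sequenced MiSeq flow cell, library hairpins with annealed Cy3 and quencher oligos were imaged for Cy3 fluorescence in 2.5 °C steps up to 60 °C, in 50 mM Na-HEPES pH 8.0, 25 mM NaCl. Normalisation used pre-quench Cy3 and control constructs. Bootstrapped two-state fits gave melting temperature and folding enthalpy, combined by inverse variance across four replicates and with fitted temperatures raised by 9.35 °C to match UV melts.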

Series [2] is described as follows: melting temperature; fluorescence melt of hairpins on a sequencing array, two-state fit, raised by 9.35 °C to match UV melts. The note with it: sodium 0.088 M. A digest of the protocol:
as §1

In the case of GATGTGGGAAACCACATC (((((((....))))))), in series [1], the folding enthalpy is -42.1 kcal/mol. Besides, the Tm in series [2] is 60.9 °C.
As to GGCTTAGAAATAAGCC ((((((....)))))), the folding enthalpy in series [1] was -33.4 kcal/mol. For the same sequence, the Tm in series [2] was determined as 55.4 °C.
For GATCATCAAAATGATC ((((((....)))))), in that order: -33.3 kcal/mol and 45 °C.
The corresponding values for GGTGGACGAAAGTCGACC (((.(((....))).))) are -39.9 kcal/mol and 57.2 °C.
For GCTCCGCGAAAGCAAAGC (((..((....))..))), in that order: -11 kcal/mol and 31.5 °C.
With GATCGCAACTGCGATC ((((((....)))))), in series [1], the folding enthalpy was -33.8 kcal/mol. The Tm in series [2] is 69.2 °C.
With GCGCGAGGAAACCCACGC (((.(.(....).).))), in series [1], the folding enthalpy is -20.3 kcal/mol. For the same sequence, the Tm in series [2] turned out to be 40 °C.
The corresponding values for GATCAGAAGCTGATC ((((((...)))))) are -33 kcal/mol and 48 °C.
As for GCGAGAAATCGC ((((....)))), in series [1], the folding enthalpy was -21.5 kcal/mol. Besides, in series [2], the Tm was determined as 52.5 °C.
The corresponding values for GGTTCACCGAAAGGTACC (((..(((....)))))) are -11.9 kcal/mol and 32.2 °C.
For TCACGGAAACGTGA (((((....))))), in that order: -19.9 kcal/mol and 50.9 °C.
Turning to GTAATCGAAAGATTTAC ((((((....))).))), the folding enthalpy in series [1] was -14.7 kcal/mol. For the same sequence, the Tm in series [2] amounted to 33.3 °C.
GATCACCCTGGTGATC ((((((....)))))): in series [1], the folding enthalpy is -41.1 kcal/mol. Also, the Tm in series [2] was 64.1 °C.
The corresponding values for GCGTCCGGACGC ((((....)))) are -40.9 kcal/mol and 60.3 °C.
On to GCGGTGCGAAAGCCACGC (((..((....))..))), for which the folding enthalpy in series [1] was -19.8 kcal/mol. Further, the Tm in series [2] turned out to be 61.5 °C.
On to GATCTTTGTAAAGATC ((((((....)))))), for which, in series [1], the folding enthalpy was -34.3 kcal/mol. The Tm in series [2] was determined as 47.5 °C.
CGCGGAAGAATCCGCG ((((((....)))))): the folding enthalpy in series [1] was -32.1 kcal/mol. Further, in series [2], the Tm was 69 °C.
Regarding GTGCCAACGAAAGTTCAC (((..(((....)))))), the folding enthalpy in series [1] was -4.38 kcal/mol. In addition, in series [2], the Tm is 36.3 °C.
The corresponding values for GTTATCGAAAGATACAAC ((((((....)))..))) are -9.31 kcal/mol and 23.5 °C.
For GTCAGACGAAAGTCGAC (((.(((....)))))), in that order: -31.5 kcal/mol and 51.9 °C.
The corresponding values for GACCTAGCGAAAGCTGTC (((..(((....)))))) are -11.6 kcal/mol and 33 °C.
Consider GACAGCGAAAGCTTCGTC ((((((....)))..))), for which the folding enthalpy in series [1] was -13 kcal/mol. In addition, the Tm in series [2] turned out to be 43.9 °C.
With GTGCGATCGAAAGATCAC (((..(((....)))))), in series [1], the folding enthalpy is -18.2 kcal/mol. The Tm in series [2] was determined as 44.4 °C.
As to GATCACCTAAGTGATC ((((((....)))))), the folding enthalpy in series [1] is -38.9 kcal/mol. The Tm in series [2] came to 56.4 °C.
As for GGCGTACGAAAGTAGGCC (((.(((....))).))), the folding enthalpy in series [1] was -36.6 kcal/mol. The Tm in series [2] turned out to be 64.1 °C.
Turning to GCGAGTATTCGC ((((....)))), in series [1], the folding enthalpy was -26.6 kcal/mol. Besides, the Tm in series [2] was 57.2 °C.
The corresponding values for GTCACCGAAAGGTGTGAC ((((((....)))..))) are -11.6 kcal/mol and 42.4 °C.
The corresponding values for GGTCATGGAAACGTGACC (((((.(....).))))) are -52.9 kcal/mol and 53.6 °C.
The corresponding values for GCGGACAGCCGC ((((....)))) are -17.4 kcal/mol and 53.8 °C.
In the case of GGGCGCGAAAGCGGGCCC ((((((....)))..))), the folding enthalpy in series [1] was -13.4 kcal/mol. For the same sequence, in series [2], the Tm stood at 64.8 °C.
GTCGTCGGAAACGATGGC (.(.(((....))).).): in series [1], the folding enthalpy was -25.4 kcal/mol. In series [2], the Tm is 46.2 °C.
For the sequence GACATGGGAAACCACGTC (((.(((....))).))), the folding enthalpy in series [1] was -26.7 kcal/mol. For the same sequence, the Tm in series [2] turned out to be 38.8 °C.
Consider GGGGGACGAAAGTCTCCC (((.(((....))).))), for which the folding enthalpy in series [1] is -34.4 kcal/mol. In addition, the Tm in series [2] was 66 °C.
Take GATCGATGTTCGATC ((((((...)))))): in series [1], the folding enthalpy is -29.4 kcal/mol. The Tm in series [2] turned out to be 51 °C.
The corresponding values for GGGGCGGGAAACCGCTCC ((.((((....)))).)) are -19.8 kcal/mol and 66.9 °C.
As to GAACACGAAAGTGTGTTC ((((((....)))..))), the folding enthalpy in series [1] is -17.8 kcal/mol. The Tm in series [2] was determined as 50 °C.
In the case of GGTCAGGGAAACCTGGTC (..((((....))))..), the folding enthalpy in series [1] was -15.9 kcal/mol. In addition, in series [2], the Tm stood at 35.7 °C.
